Activity calls are given as the source filed them. The calls are words filed in the database; no cut-off is given here.
What was measured:
[1] = Cell cycle arrest in human SH-SY5Y cells assessed as accumulation at G0G1 phase at IC50 after 16 hrs by flow cytometry (reference value: 70.2 %); type: functional, cell-based
In short: (§1)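 SH-SY5Y neuroblastoma cells were kept in 50% DMEM/50% F-12 with 10% FBS and 2 mM L-glutamine. Cells were exposed 16 h to vehicle or compound, washed in PBS and fixed in 70% EtOH at -20 °C. They were then treated with RNAse 100 μg/mL for 1 h at 37 °C and stained with 25 μg/mL propidium iodide plus 5 mM EDTA for 30 min at 4 °C in the dark. DNA content was read by flow cytometry; 3 experiments.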

[2] = Cytotoxicity against human SH-SY5Y cells assessed as cell viability at 1 uM after 48 hrs by MTT assay; type: functional; conditions: read-out: Activity
In short: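 SH-SY5Y cells in 24-well plates were treated 48 h with 1 μM compound. They were washed in Locke's solution (10 mM HEPES pH 7.6) and given MTT 250 μg/mL for 1 h at 37 °C. Formazan was dissolved in isopropanol/0.1 M HCl and read at 570 nm. Result is % viable cells, 8-12 determinations from 3 experiments.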

[3] = Metabolic stability in human liver microsomes assessed as peak area after 60 mins by LC-UV analysis; type: ADME; conditions: read-out: Stability
In short: (§2)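 Human liver microsomes were incubated with compound alone, with NADPH, with NADPH+GSH (60 min; phase I), or with UDPGA (30 min; phase II). Extracts were analysed by LC-UV, and remaining substrate is reported as peak area % relative to controls without microsomes.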

[4] = Metabolic stability in human liver microsomes assessed as peak area after 60 mins by LC-UV analysis in presence of NADPH; type: ADME; conditions: read-out: Stability; in short: as §2
[5] = Cell cycle arrest in human SH-SY5Y cells assessed as accumulation at G2/M phase at 3 times IC50 after 16 hrs by flow cytometry (reference value: 18.5 %); type: functional, cell-based; in short: as §1
[6] = target: T1, Tubulin (Homo sapiens) (UniProt P68371+Q9H4B7+P0DPH7+P68366+Q13509+Q71U36+P04350+Q3ZCM7+P07437+P68363+Q9BQE3+Q6PEY2+Q13885+Q9BVA1+Q9BUF5); experiment: Displacement of [3H]colchicine from tubulin (unknown origin) at 1 uM after 30 mins by beta-counting; type: protein-complex assay
In short: (§3)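 It was preincubated 30 min at 37 °C with test compound at 1 or 10 μM, then given 0.2 μCi [3H]colchicine for 1 h at 37 °C. Samples were stopped with ice-cold water, filtered on nitrocellulose and counted by β-counter. Results are % inhibition, ≥7 replicates from 3 experiments.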

[7] = Cytotoxicity against human SH-SY5Y cells assessed as reduction in cell viability after 48 hrs by MTT assay; type: functional, cell-based
In short: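 SH-SY5Y cells were exposed 48 h across a concentration range, then given MTT 250 μg/mL in Locke's solution for 1 h at 37 °C. Formazan was dissolved in isopropanol/0.1 M HCl and absorbance read at 570 nm. IC50 was taken from concentration-response curves; 8-12 determinations from 3 experiments.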

[8] = Cell cycle arrest in human SH-SY5Y cells assessed as accumulation at G2/M phase at IC50 after 16 hrs by flow cytometry (reference value: 18.5 %); type: functional, cell-based; in short: as §1
[9] = Metabolic stability in human liver microsomes assessed as peak area after 30 mins by LC-UV analysis in presence of NADPH and UDPGA; type: ADME; conditions: read-out: Stability; in short: as §2
[10] = target: T1, Tubulin (Homo sapiens); experiment: Inhibition of tubulin polymerization in human SH-SY5Y cells at 3 times IC50 after 16 hrs by Western blot analysis; type: cell-based
[11] = Cell cycle arrest in human SH-SY5Y cells assessed as accumulation at S phase at 3 times IC50 after 16 hrs by flow cytometry (reference value: 10.6 %); type: functional, cell-based; in short: as §1
[12] = Metabolic stability in human liver microsomes assessed as peak area after 60 mins by LC-UV analysis in presence of NADPH and GSH; type: ADME; conditions: read-out: Stability; in short: as §2
[13] = Cell cycle arrest in human SH-SY5Y cells assessed as accumulation at G0G1 phase at 3 times IC50 after 16 hrs by flow cytometry (reference value: 70.2 %); type: functional, cell-based; in short: as §1
[14] = target: Tubulin; experiment: (§4) Inhibition of tubulin (unknown origin) polymerization by fluorescence assay; type: protein-complex assay, Homo sapiens
In short: (§5)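 Fluorescence-based kit assay. Tubulin was taken up in ice-cold buffer (80 mM PIPES, 2 mM MgCl2, 0.5 mM EGTA, 1 mM GTP, 20% glycerol) and added to wells containing compound or vehicle.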

[15] = Cell cycle arrest in human SH-SY5Y cells assessed as accumulation at S phase at IC50 after 16 hrs by flow cytometry (reference value: 10.6 %); type: functional, cell-based; in short: as §1
[16] = target: T1, Tubulin (Homo sapiens); experiment: Inhibition of tubulin polymerization in human SH-SY5Y cells at 1 to 3 times IC50 after 16 hrs by immunocytochemistry; type: cell-based
[17] = target: T1, Tubulin (Homo sapiens); experiment: Displacement of [3H]colchicine from tubulin (unknown origin) at 10 uM after 30 mins by beta-counting; type: protein-complex assay; in short: as §3
[18] = target: T1, Tubulin (Homo sapiens); experiment: as §4; type: protein-complex assay; in short: as §5

COc1ccc2c(c1O)NC(=O)CN=C2c1cc(OC)c(OC)c(OC)c1
Activity [1]: 48%
viability at 1 µM [2]: 27.5%
remaining at 1 h [3]: 95%
remaining at 1 h [4]: 96%
Activity [5]: 34.4%
inhibition [6]: 48%
IC50 [7]: 3.9 nM
Activity [8]: 33%
remaining at 0.5 h [9]: 92%
inhibition [10]: Active
Activity [11]: 17.9%
remaining at 1 h [12]: 97%
Activity [13]: 47.5%
IC50 [14]: 1300 nM
Activity [15]: 18.9%
inhibition [16]: Active
inhibition [17]: 80%

COc1cc(C2=NCC(=O)N(C)c3c2ccc(OC)c3OC)cc(OC)c1OC
viability at 1 µM [2]: 76.4%

COc1ccc2c(c1)N(C)C(=O)CN=C2c1cc(OC)c(OC)c(OC)c1
viability at 1 µM [2]: 32.9%
IC50 [7]: 280 nM

COc1ccc2c(c1)NC(=O)CN=C2c1cc(OC)c(OC)c(OC)c1
Activity [1]: 45.5%
viability at 1 µM [2]: 24.7%
Activity [5]: 35%
IC50 [7]: 25.1 nM
Activity [8]: 34.6%
inhibition [10]: Active
Activity [11]: 19.3%
Activity [13]: 45.5%
IC50 [14]: 9000 nM
inhibition [18]: Dose-dependent effect
Activity [15]: 2.1%
inhibition [16]: Active

COc1cc(C2=NCC(=O)N3COc4c(OC)ccc2c43)cc(OC)c1OC
viability at 1 µM [2]: 95.2%

COc1cc(C2=NCC(=O)Nc3cc4c(cc32)OCO4)cc(OC)c1OC
Activity [1]: 49.1%
viability at 1 µM [2]: 35.1%
Activity [5]: 37.7%
IC50 [7]: 71 nM
Activity [8]: 38.1%
inhibition [10]: Active
Activity [11]: 12.6%
Activity [13]: 49.3%
IC50 [14]: 13600 nM
inhibition [18]: Dose-dependent effect
Activity [15]: 12.6%
inhibition [16]: Active

COc1ccc(/C=C\c2cc(OC)c(OC)c(OC)c2)cc1O [COMBRETASTATIN A4]
Activity [1]: 51.1%
viability at 1 µM [2]: 33.4%
remaining at 1 h [3]: 100%
remaining at 1 h [4]: 75%
Activity [5]: 35.4%
IC50 [7]: 2.7 nM
Activity [8]: 38.4%
remaining at 0.5 h [9]: 39%
Activity [11]: 11.4%
remaining at 1 h [12]: 67%
Activity [13]: 52.7%
Activity [15]: 10%

COc1cc(C2=NCC(=O)N(C)c3cc4c(cc32)OCO4)cc(OC)c1OC
viability at 1 µM [2]: 46.4%

COc1ccc2c(c1)C(c1cc(OC)c(OC)c(OC)c1)=NCC(=O)N2
viability at 1 µM [2]: 33.9%
IC50 [7]: 256 nM

COc1cc2c(cc1O)C(c1cc(OC)c(OC)c(OC)c1)=NCC(=O)N2
viability at 1 µM [2]: 64.8%
IC50 [7]: 415 nM

COc1cc2c(cc1OC)N(C)C(=O)CN=C2c1cc(OC)c(OC)c(OC)c1
viability at 1 µM [2]: 105%

COc1ccc2c(c1)C(c1cc(OC)c(OC)c(OC)c1)=NCC(=O)N2C
viability at 1 µM [2]: 44.4%
IC50 [7]: 862 nM

COc1cc2c(cc1OC)C(c1cc(OC)c(OC)c(OC)c1)=NCC(=O)N2
viability at 1 µM [2]: 102%

COc1cc(C2=NCC(=O)Nc3c2ccc(OC)c3OC)cc(OC)c1OC
viability at 1 µM [2]: 46.8%
IC50 [7]: 90.3 nM

Reference: ChEMBL document CHEMBL3407494, “Design, synthesis, and biological evaluation of combretabenzodiazepines: a novel class of anti-tubulin agents” (J Med Chem, 2015)
